Results: ChEMBL document CHEMBL1149143, “Synthesis, antimalarial activity, and molecular modeling of new pyrrolo[1,2-a]quinoxalines, bispyrrolo[1,2-a]quinoxalines, bispyrido[3,2-e]pyrrolo[1,2-a]pyrazines, and bispyrrolo[1,2-a]thieno[3,2-e]pyrazines” (J Med Chem, 2004)

What was measured:
[1] = Lipophilicity at pH 5; assay type: physicochemical; details: buffer, read-out: Log D5.0
Procedure, shortened: (§1)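 Octanol/buffer shake partition: phosphate buffer pH 7.4 or acetate buffer pH 5.0, phases mutually presaturated; compound at 50–250 μg/mL in buffer. Aqueous phase shaken with octanol 30 min, centrifuged 3000 rpm 10 min. Aqueous peak areas before and after partitioning by reversed-phase C8 HPLC (acetonitrile–acetate pH 4, 80:20; 60 °C; UV 254 nm).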

[2] = Lipophilicity at pH 7.4; assay type: physicochemical; details: buffer, read-out: Log D7.4; procedure, shortened: as §1
L6 [3] = assay: In vitro cytotoxicity against mammalian L6 cells was determined; assay type: functional, cell-based; details: Rattus norvegicus
Procedure, shortened: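 L6 cells, 10⁴ per well, exposed to a range of inhibitor concentrations for up to 5 days. Proliferation read by XTT colorimetric assay; inhibition relative to DMSO-treated controls; IC50 reported.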

Plasmodium falciparum [4] = assay: In vitro antimalarial activity against Thai strain of Plasmodium falciparum; assay type: functional, organism-based
Procedure, shortened: (§2)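 P. falciparum kept on human erythrocytes; CQ-sensitive Thai and CQ-resistant FcB1 and K1 strains. Drugs diluted serially in culture medium, added to asynchronous cultures (1% parasitemia, 1% hematocrit) for 24 h at 37 °C, then 0.5 μCi [³H]hypoxanthine per well for 24 h more. Uptake compared with drug-free controls; IC50 from concentration–response curve, mean ± SD of independent experiments. DMSO ≤0.1%.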

Plasmodium falciparum [5] = assay: In vitro antimalarial activity against Plasmodium falciparum FcB1; assay type: functional, organism-based; procedure, shortened: as §2
Plasmodium falciparum [6] = assay: In vitro antimalarial activity against Plasmodium falciparum K1; assay type: functional, organism-based; procedure, shortened: as §2
[7] = Food vacuolar accumulation ratio was determined; assay type: functional
Procedure, shortened: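 Calculated, not measured: VAR from the compound's pKa values, assuming vacuolar pH 5.0 and external pH 7.4.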

Plasmodium falciparum [8] = assay: Resistance index as ratio of IC50 for Plasmodium falciparum FcB1 and Thai strains; assay type: functional
Plasmodium falciparum [9] = assay: Resistance index as IC50 for Plasmodium falciparum K1 and Thai strains; assay type: functional
L6 [10] = assay: Selectivity IC50 index against Plasmodium falciparum K1 compared to L6 cells; assay type: functional

| Compound | logD [1] | logD [2] | IC50 (L6 [3]) [µM] | IC50 (Plasmodium falciparum [4]) [nM] | IC50 (Plasmodium falciparum [5]) [nM] | IC50 (Plasmodium falciparum [6]) [nM] | Ratio [7] | Ratio (Plasmodium falciparum [8]) | Ratio (Plasmodium falciparum [9]) | Ratio (L6 [10]) |
| --- | --- | --- | --- | --- | --- | --- | --- | --- | --- | --- |
| CN(CCCNc1nc2ccc(Cl)cc2n2cccc12)CCCNc1nc2ccc(Cl)cc2n2cccc12 | 3.5 | 4.44 | 4.95 | 400 | 1010 | 700 | 1800 | 2.5 | 1.8 | 7.1 |
| COc1ccc2nc(NCCCNCCCNc3nc4ccc(OC)cc4n4cccc34)c3cccn3c2c1 | 0.93 | 2.58 | 3.62 | 140 | 300 | 330 | 41700 | 2.1 | 2.4 | 11 |
| Clc1ccc2nc(NCCCN3CCN(CCCNc4nc5ccc(Cl)cc5n5cccc45)CC3)c3cccn3c2c1 | 3.43 | 4.92 | 4.01 | 280 | 640 | 480 | 2100 | 2.3 | 1.7 | 8.2 |
| COc1ccc2nc(NCCCN3CCN(CCCNc4nc5ccc(OC)cc5n5cccc45)CC3)c3cccn3c2c1 | 1.88 | 4.67 | 4.06 | 40 | 130 | 80 | 72500 | 3.2 | 2 | 52.7 |
| COc1ccc2c(c1)nc(NCCCN1CCN(CCCNc3nc4cc(OC)ccc4n4cccc34)CC1)c1cccn12 | 2.15 | 3.72 | 1.32 | 30 | 130 | 80 | 187000 | 4.3 | 2.7 | 17.4 |
| CCN(CC)CCCC(C)Nc1nc2ccccc2n2cccc12 (stereo not given) |  |  | > 20 | 2950 | 4970 | 4340 |  | 1.7 | 1.5 | >4.6 |
| CCN(CC)CCCC(C)Nc1nc2ccc(Cl)cc2n2cccc12 (stereo not given) |  |  | 17.3 | 1940 | 4790 | 3060 |  | 2.5 | 1.6 | 5.6 |
| COc1ccc2c(c1)nc(NCCCN(C)CCCNc1nc3cc(OC)ccc3n3cccc13)c1cccn12 | 0.93 | 3.55 | 5.74 | 50 | 110 | 50 | 105000 | 2.2 | 1 | 106.3 |
| CN(CCCNc1nc2ccccc2n2cccc12)CCCNc1nc2ccccc2n2cccc12 | 1.56 | 4.12 | 6.2 | 120 | 480 | 280 | 226000 | 4 | 2.3 | 22.1 |
| COc1ccc2nc(NCCCN(C)CCCNc3nc4ccc(OC)cc4n4cccc34)c3cccn3c2c1 | 0.41 | 3.41 | 3.79 | 120 | 320 | 200 | 42100 | 2.7 | 1.7 | 19.2 |
| c1ccc2c(c1)nc(NCCCN1CCN(CCCNc3nc4ccccc4n4cccc34)CC1)c1cccn12 | 1.31 | 2.52 | 5.04 | 80 | 290 | 370 | 409000 | 3.6 | 4.6 | 13.6 |
| CCN(CC)CCCC(C)Nc1nc2cc(OC)ccc2n2cccc12 (stereo not given) |  |  | > 20 | 830 | 2470 | 1780 |  | 3 | 2.1 | >11.2 |
| COc1ccc2c(c1)nc(NCCCN1CCN(CCCNc3nc4cc(OC)ccc4n4c(Cl)ccc34)CC1)c1ccc(Cl)n12 | 4.17 | 5.74 | 3.07 | 250 | 720 | 330 | 900 | 2.9 | 1.32 | 9.3 |
| c1cnc2c(c1)nc(NCCCN1CCN(CCCNc3nc4cccnc4n4cccc34)CC1)c1cccn12 | 2.22 | 5.05 |  |  | 1090 |  | 100 |  |  |  |
| COc1ccc2nc(NCCCN3CCN(CCCNc4nc5ccc(OC)nc5n5cccc45)CC3)c3cccn3c2n1 | 3.97 | 4.73 |  |  | 600 |  | 33000 |  |  |  |
| Clc1ccc2nc(NCCCNCCCNc3nc4ccc(Cl)cc4n4cccc34)c3cccn3c2c1 | 3.16 | 5.06 | 4.81 | 470 | 1140 | 790 | 1600 | 2.4 | 1.7 | 6.1 |
| COc1ccc2c(c1)nc(NCCCNCCCNc1nc3cc(OC)ccc3n3cccc13)c1cccn12 | 0.8 | 2.76 | 2.98 | 40 | 190 | 110 | 104000 | 4.7 | 2.7 | 26.6 |
| c1cc2c(NCCCN3CCN(CCCNc4nc5ccsc5n5cccc45)CC3)nc3ccsc3n2c1 |  |  |  |  | 930 |  |  |  |  |  |
